How the values were obtained:
Format in all cases: cell-based, human
[1] = test system: TPA-induced EBV-EA expression in Raji cells; test: EBV-EA activation assay; details: for LogCurvP: log10 transformed response fingerprint (CurveP) of the four-dose EBV-EA data; for Exp. Act.: class from experimental LogCurvP, threshold 1.25
[2] = Raji cell viability by Trypan Blue staining; details: human, Raji cells
Outline: (§1)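 Raji cells incubated 48 h at 37 °C in RPMI-1640 with 10 % FCS, n-butyric acid (4 mmol), TPA (32 pmol), and test compound at 0.32, 3.2, 16 or 32 nmol (10- to 1,000-fold of TPA). Viability was scored by Trypan Blue staining, and viability above 60 % was required to count as non-cytotoxic. Each concentration was run three times and averaged.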

Raji cells = test: Raji cell viability by Trypan Blue staining; details: value in parentheses at 32 (1,000-fold of TPA); Trypan Blue staining
Outline: as §1

| SMILES | LogCurvP [1] | viability at 48 h, 32 nmol [2] [%] | Exp. Act. [1] | EBV-EA inhibition potency, comparison in words [1] | viability percentages of Raji cells (Raji cells) [%] |
| --- | --- | --- | --- | --- | --- |
| COc1cccc(CN(C)C(=O)/C=C/c2cccc(O)c2)c1 [Compound 1, (E)-3-(3-hydroxyphenyl)-N-(3-methoxybenzyl)-N-methylacrylamide] | 1.04 | > 60 | – | – | – |
| CN(Cc1cccc(O)c1)C(=O)/C=C/c1cccc(O)c1 [Compound 2, (E)-N-(3-hydroxybenzyl)-3-(3-hydroxyphenyl)-N-methylacrylamide] | 1.04 | > 60 | Marginal active (active/marginally active threshold at LogCurvP = 1.25) | – | – |
| COc1cccc(/C=C/C(=O)NCc2cccc(OC)c2)c1 [Compound 3, (E)-N-(3-methoxybenzyl)-3-(3-methoxyphenyl)acrylamide] | 1.04 | > 60 | Marginal active (active/marginally active threshold at LogCurvP = 1.25) | – | – |
| O=C(/C=C/c1cccc(O)c1)NCc1cccc(O)c1 [Compound 4, (E)-N-(3-hydroxybenzyl)-3-(3-hydroxyphenyl)acrylamide] | 1.04 | > 60 | Marginal active (active/marginally active threshold at LogCurvP = 1.25) | – | – |
| COc1ccc(O)c(C(=O)/C=C/c2cccc(OC)c2OC)c1 [Compound 5, (E)-3-(2,3-dimethoxyphenyl)-1-(2-hydroxy-5-methoxyphenyl)prop-2-en-1-one] | 1.43 | > 60 | Active | – | – |
| COc1ccc2c(c1)C(=O)CC(c1cccc(O)c1O)O2 (stereo not shown) [Compound 6, 2-(2,3-dihydroxyphenyl)-6-methoxychroman-4-one] | 1.43 | > 60 | Active | – | – |
| O=C(/C=C/c1cccc(O)c1O)c1cc(O)ccc1O [Compound 7, (E)-3-(2,3-dihydroxyphenyl)-1-(2,5-dihydroxyphenyl)prop-2-en-1-one] | 1.43 | > 60 | Active | less potent than its ring-closed analog 9 | – |
| COc1ccc2oc(-c3ccc(OC)c(OC)c3)cc(=O)c2c1 [Compound 8, 2-(3,4-dimethoxyphenyl)-6-methoxy-4H-chromen-4-one] | 1.43 | > 60 | Active | – | – |
| O=c1cc(-c2ccc(O)c(O)c2)oc2ccc(O)cc12 [Compound 9, 2-(3,4-dihydroxyphenyl)-6-hydroxy-4H-chromen-4-one] | 1.43 | > 60 | Active | most potent analog among the tested compounds | – |
| COc1ccc2oc(-c3ccc(O)c(OC)c3)cc(=O)c2c1 [Compound 10, 2-(4-hydroxy-3-methoxyphenyl)-6-methoxy-4H-chromen-4-one] | 1.43 | > 60 | Active | – | – |
| COc1ccc2oc(-c3ccc(O)c(O)c3)cc(=O)c2c1 [Compound 11, 2-(3,4-dihydroxyphenyl)-6-methoxy-4H-chromen-4-one] | 1.43 | > 60 | Active | – | – |
| COc1ccc(CCNC(=O)/C=C/c2ccc3c(c2)OCO3)cc1OC [Compound 13, (E)-3-(benzo[d] [1, 3]dioxol-5-yl)-N-(3,4-dimethoxyphenethyl)acrylamide] | 1.04 | – | Marginal active (active/marginally active threshold at LogCurvP = 1.25) | – | > 60 |
| O=C(/C=C/c1ccc2c(c1)OCO2)NCCc1ccc(Cl)cc1 [Compound 14, (E)-3-(benzo[d] [1, 3]dioxol-5-yl)-N-(4-chlorophenethyl)acrylamide] | 0.85 | – | Marginal active (active/marginally active threshold at LogCurvP = 1.25) | – | > 60 |
| O=C(/C=C/c1ccc2c(c1)OCO2)NCCCc1ccccc1 [Compound 15, (E)-3-(benzo[d] [1, 3]dioxol-5-yl)-N-(3-phenylpropyl)acrylamide] | 1.04 | – | Marginal active (active/marginally active threshold at LogCurvP = 1.25) | – | > 60 |
| CN(C)CCCNC(=O)/C=C/c1ccc2c(c1)OCO2 [Compound 16, (E)-3-(benzo[d] [1, 3]dioxol-5-yl)-N-(3-(dimethylamino)propyl)acrylamide] | 0.85 | – | Marginal active (active/marginally active threshold at LogCurvP = 1.25) | – | > 60 |
| COC(=O)COc1cccc2ccccc12 [Compound 17, Methyl 2-(naphthalen-1-yloxy)acetate] | 1.04 | > 60 | Marginal active (active/marginally active threshold at LogCurvP = 1.25) | – | – |
| O=C(O)COc1cccc2ccccc12 [Compound 18, 2-(naphthalen-1-yloxy)acetic acid] | 1.04 | > 60 | Marginal active (active/marginally active threshold at LogCurvP = 1.25) | – | – |
| COc1cc(/C=C/C(=O)CC(=O)/C=C/c2ccc(O)c(OC)c2)ccc1O [Curcumin, reference compound] | 1.43 | > 60 | Active | – | – |
